# Only some compounds are listed: those with a hit (about 1.4% of all), similar ones and a draw of the others.
# ARFGAP1 inhibitor: inhibitors of rat ARFGAP1; Arfgap1-stimulated ARF1 GTP hydrolysis, GDP FP detection; AID 651572; inhibition, % at 16.5 µM; 360,000 tested, 0.26% active; Q62848;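 active means inhibition above a per-plate limit, mean inhibition of low control wells plus 3 SD, cut at about 25% in these data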;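 further: 0% = DMSO wells with enzyme and 100% = wells lacking Arfgap1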
# Target sequence (Q62848 1-136 limits assumed): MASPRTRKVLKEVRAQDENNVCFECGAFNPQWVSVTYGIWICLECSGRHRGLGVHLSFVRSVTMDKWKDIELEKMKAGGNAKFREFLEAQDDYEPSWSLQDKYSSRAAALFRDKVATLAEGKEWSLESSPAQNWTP
#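 Material – truncated rat Arfgap1 GAP domain · Buffer or medium – HEPES-based buffer, pH 7.5 · Reagent – human ARF1(Δ1-17)-GTP substrate · Dosing – 16.5 µM single point, 1.26% DMSO · Schedule – GTP hydrolysis reaction 2 h at 25 °C · Technique – GDP detection by fluorescence polarization · Benchmarks – No-Arfgap1 wells (100%) versus DMSO full-reaction wells (0%) · Repeats – single replicate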
# bovine MsrA act: activates bovine MsrA enzyme | purified bovine MsrA, absorbance read-out | activation, % at 10.6 µM | 360,000 tested, 0.3% active; in the data active means activation above about 7.5%;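 further: 0% = vehicle and 100% = reference activator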
# ASAP1 GAP inh: inhibitors of human ASAP1 ArfGAP activity; Q9ULH1; ASAP1-stimulated ARF1 GTP hydrolysis, GDP FP detection; inhibition, % at 16.5 µM; 360,000 tested, 0.19% active; in the data active means inhibition above about 25%;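 further: 0% = vehicle with enzyme and substrate and 100% = no enzyme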
# Target sequence (Q9ULH1 325-724 limits assumed): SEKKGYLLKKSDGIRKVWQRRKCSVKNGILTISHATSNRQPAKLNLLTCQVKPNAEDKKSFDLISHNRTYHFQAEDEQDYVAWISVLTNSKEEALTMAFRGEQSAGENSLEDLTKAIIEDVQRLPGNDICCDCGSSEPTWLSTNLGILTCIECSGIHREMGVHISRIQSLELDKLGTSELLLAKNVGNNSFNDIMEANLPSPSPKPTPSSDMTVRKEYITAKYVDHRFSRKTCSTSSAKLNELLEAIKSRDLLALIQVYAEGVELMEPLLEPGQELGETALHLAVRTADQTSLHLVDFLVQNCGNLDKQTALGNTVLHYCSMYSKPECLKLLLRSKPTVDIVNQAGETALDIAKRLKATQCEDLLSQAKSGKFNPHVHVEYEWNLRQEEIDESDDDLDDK
# MsrA inhibitor: inhibitors of bovine MsrA | purified bovine MsrA, absorbance read-out | inhibition, % at 15.5 µM | 360,000 tested, 0.75% active | AID 651718; in the data active means inhibition above about 4.5%;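 further: 0% = vehicle wells with enzyme and 100% = reference inhibitor wells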
# MsrA activ conf: confirmation of bovine methionine sulfoxide reductase A activators | shares compounds with bovine MsrA act | 1,000 tested, 12% active | purified bovine MsrA, absorbance read-out | AID 602270 | activation, % at 10.6 µM; in the data active means activation above about 4%;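 further: enzyme coupled to thioredoxin and thioredoxin reductase with NADPH; 0% = vehicle wells and 100% = reference activator wells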
# * hit, by the source's call; . = no result given.
SMILES,ARFGAP1 inhibitor,bovine MsrA act,ASAP1 GAP inh,MsrA inhibitor,others
O=C(Nc1ccc2oc(-c3ccccc3)nc2c1)c1ccc2c(c1)OCCO2,-3,-3,-1,1,
CC1CCN(c2nc3nonc3nc2N2CCC(C)CC2)CC1,5,-1,3,-1,
Cc1ccccc1S(=O)(=O)N1C[C@H]2[C@H]3C(=O)N(c4ccccc4)C(=O)[C@H]3CC(=O)[C@H]2[C@@H]1c1ccc(Cl)cc1,-6,-1,1,0,
COc1ccc(CNC(=O)COC(=O)c2cnccn2)cc1,5,0,4,1,
COc1cc(C(=O)NCc2ccccc2)cc(Br)c1OC,13,10*,0,0,MsrA activ conf=-1
COc1ccccc1-[n+]1c(C)cc(/C=C2\Sc3ccccc3N2C)cc1C,3,8.2*,2,-1,MsrA activ conf=-3
CC1(C)OC(=O)C(=Cc2ccc(-c3ccc(Cl)c(C(=O)O)c3)o2)C(=O)O1,-11,-3,-6,0,
C[C@@H]1COc2cc(NCCCN3CCOCC3)ccc2S(=O)(=O)N1,1,.,4,-1,
CCOc1ccccc1-c1cc(C(=O)N/N=C/c2ccc3c(c2)OCO3)c2ccccc2n1,-6,-3,-4,-1,
CC(c1ccccn1)N(C)C(=O)c1ccc2nc(Cc3ccccc3F)oc2c1 (configuration not stated),-3,-3,-2,0,
COCCNC(=O)c1ccc(N2CC3CC(C2)c2cccc(=O)n2C3)c(NC(=O)c2ccc(C(C)(C)C)cc2)c1 (configuration not stated),-3,-1,-13,-1,
CCCN1C(=O)N(C)C(N(O)C(=O)NC)C1(C)C (configuration not stated),4,14*,5,1,MsrA activ conf=0
COc1cc(/C=N/Nc2nc3ccccc3[nH]c2=O)ccc1O,1,-5,-3,1,
CCC(=O)/C=C1/Sc2ccc(OC)cc2N1CCO,-1,-5,7,4,
O=C(COc1ccc(Cl)cc1)Nc1cccc(-c2ccc3nncn3n2)c1,7,15*,4,2,MsrA activ conf=-4
CC12CCC(=O)N1C(C(=O)Nc1ccc(SC(F)F)cc1)CS2 (configuration not stated),-9,-1,-11,2,
C=CCN1[C@@H](Cc2ccccc2)COCCS1(=O)=O,11,-6,4,-1,
N#Cc1cccc(C(=O)C(=O)N2CCN(c3ccccc3)CC2)c1,-3,.,-7,-1,
Cc1nnc(SCC(=O)NCCN2C(=O)CSC2=O)n1-c1ccccc1,4,-8,-13,-1,
CN1CCN(NC(=S)NC2CCCC2)CC1,-1,7.9*,-2,0,MsrA activ conf=3
Cc1cccc(NC(=O)CSCC(=O)NNC(=O)c2ccoc2C)c1,10,-8,9,0,
O=C1Nc2ccccc2N=C(c2ccc3c(c2)OCO3)C1N(C(=O)c1ccc2ccccc2c1)C1CC1 (configuration not stated),6,-2,15,2,
CCNC(=O)C1(C)CCN(C(=O)c2ccc(-c3ccccc3)cc2)C1 (configuration not stated),-2,-2,4,-1,
Cc1sc(NC(=O)CN2CCCC2)nc1-c1ccc2c(c1)CCN2C(=O)c1ccc(F)cc1,0,12*,21,-1,MsrA activ conf=-3
CCC(C)(C)n1nnnc1CN(Cc1cccs1)Cc1cc2cc(OC)ccc2[nH]c1=O,4,7.7*,-16,1,MsrA activ conf=-3
SMILES,ARFGAP1 inhibitor,bovine MsrA act,ASAP1 GAP inh,MsrA inhibitor,others
O=c1oc2ccc(C#CC3(O)CCCCC3)cc2cc1-n1cc(C2(O)CCCCC2)nn1,2,8.6*,-2,-1,MsrA activ conf=-1
O=S1(=O)N=C(c2ccccc2)C=C(c2ccccc2)N1,8,-5,11,1,
CC(C)NC(=O)C1(S(=O)(=O)c2ccccc2)CC=CC1,-9,-3,-6,1,
Cc1noc(C)c1NC(=O)N(C)C[C@H]1Oc2ccc(NC(=O)NC(C)C)cc2C(=O)N([C@H](C)CO)C[C@H]1C,0,-13,3,1,
Cc1c(Cl)cccc1-c1ccc(CNCc2ccccn2)o1,3,7.7*,8,1,MsrA activ conf=-1
Cc1nc2c(nc1C)C(=O)c1ccccc1C2=O,8,13*,-1,1,MsrA activ conf=8.4*
N/C(=N\C(=S)Nc1ccc2c(c1)OCO2)c1ccccc1,-4,-3,5,1,
CCN(CC)CCCN(C(=O)c1ccc(Br)cc1)c1nc(-c2ccc(OC)cc2)cs1,-3,-2,0,-1,
CN(Cc1ccc(Cl)cc1)C(=O)c1ccccc1SCC(=O)N1CCCC1,-21,-3,-9,1,
COc1ccccc1N=c1oc2cc(O)ccc2cc1C(N)=O,1,-2,10,2,
CCN1/C(=C/C=C/C=C/C=C/c2sc3ccccc3[n+]2CC)Sc2ccccc21,32*,-2,-2,2,
COc1cccc(OC)c1OCCOc1ccc(C(=O)c2ccccc2)cc1,2,18*,-6,0,MsrA activ conf=1
O=C(Nc1ccc(Cl)cc1)Nc1ccccn1,2,8.4*,6,1,MsrA activ conf=-2
Cc1ccc(NC(=O)C(C)OC(=O)c2ccc(NC(=O)CC#N)cc2)cc1S(=O)(=O)N1CCOCC1 (configuration not stated),5,9.5*,15,-1,MsrA activ conf=-2
COc1ccc2c(c1)C1(Nc3ccccc3-c3nc4ccccc4n31)C(=O)N2 (configuration not stated),4,8.7*,13,0,MsrA activ conf=0
CN(C)S(=O)(=O)c1cccc(NC(=S)NC(=O)c2ccco2)c1,0,11*,2,0,MsrA activ conf=-4
Cn1c(COc2ccccc2Br)nc2ccccc21,-8,-2,19,-1,
COc1ccc(NC(=O)N(C)C[C@H]2OCCCC[C@@H](C)Oc3ccc(NC(=O)c4ccccc4)cc3C(=O)N([C@H](C)CO)C[C@@H]2C)cc1,2,11*,6,0,MsrA activ conf=-2
Cn1c(=O)c2c(nc(SCCN3CCOCC3)n2C)n(C)c1=O,6,0,15,-1,
Cc1nnc(N/N=C/c2ccc([N+](=O)[O-])cc2)n1N,10,21*,3,2,MsrA activ conf=-3
CCn1c(SCC(=O)Nc2ccc(C)cc2)nnc1-c1ccc(O)cc1,8,-12,-4,-1,
O=C(NNC1=Nc2ccccc2SC1)c1ccc(F)cc1,10,7.7*,2,-2,MsrA activ conf=-2
CCNC(=O)C1(C)CCCN(Cc2noc(-c3c(C)noc3C)n2)C1 (configuration not stated),-3,9.2*,2,0,MsrA activ conf=0
COc1cc(NC(=O)c2c(OC)cccc2OC)ccc1NC(=O)c1cc2ccccc2o1,12,-7,11,2,
Cc1noc(C)c1S(=O)(=O)NC1CCN(Cc2ccccc2)CC1,-2,10*,-11,-1,MsrA activ conf=-1
C=CCNC(=S)Nc1sc2c(c1C(=O)OCC)CCN(C(=O)OCC)C2,0,-11,-4,2,

# Compound activity: PubChem BioAssay, The Scripps Research Institute Molecular Screening Center
